pIC50: −log10 of the molar value. The source made the active and inactive calls. No cut-off for these calls is given here. Where only a bound is given, the exact number is not on record here.

Experiment [1] has as its system FM3A. Briefly: Inhibit growth of FM3A cells by 50%. Type of experiment: functional, cell-based. The conditions noted are these: Mus musculus. In a few lines: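 FM3A cells were grown in ES medium with 2% heat-inactivated FBS at 37 °C under 5% CO2, seeded at about 5 × 10^4 cells/mL, and exposed to a range of drug concentrations. Cells were counted electronically after 48 h. IC50 is the concentration that reduces growth rate by 50% of control.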

The subject of experiment [2] is P388. Briefly: Tested in vivo for the antitumor activity against P388 in mice after intraperitoneal administration of 200 mg/kg dose; T/C= treated/control. Type of experiment: functional, Mus musculus.
Experiment [3] relates to P388. Briefly: Tested in vivo for the antitumor activity against P388 in mice after intraperitoneal administration of 100 mg/kg dose; T/C= treated/control. It is filed as functional, Mus musculus.
For experiment [4], the system named is P388. Briefly: Compound was tested in vivo for the antitumor activity against P388 in mice after intraperitoneal administration of 400 mg/kg dose; T/C= treated/control. Type of experiment: functional, Mus musculus.
Experiment [5] is described as follows: Inhibit growth of KB cells by 50%. It is filed as functional, cell-based. As to conditions: Homo sapiens.
The test system of experiment [6] is FM3A. Briefly: Ability to induce dNTP pool imbalance at 41 uM dose was tested; significant imbalance in the intracellular dNTP pool in FM3A cells. Type of experiment: functional, cell-based. As to conditions: Mus musculus.
Experiment [7] concerns P388. Briefly: Tested in vivo for the antitumor activity against P388 leukemia cells in mice after intraperitoneal administration of 400 mg/kg dose; T/C= treated/control. It is filed as functional.
Experiment [8] has as its system FM3A. Briefly: Ability to induce dNTP pool imbalance at 9.0 uM dose was tested; significant imbalance in the intracellular dNTP pool in FM3A cells. As to conditions: Mus musculus.
Experiment [9] relates to P388. Briefly: Compound was tested in vivo for the antitumor activity against P388 in mice after intraperitoneal administration of 0.6 mg/kg dose; T/C= treated/control. Type of experiment: functional, Mus musculus.
For experiment [10], the system named is P388. Briefly: Compound was tested in vivo for the antitumor activity against P388 leukemia cells in mice after intraperitoneal administration of 5 mg/kg dose; T/C= treated/control. It is filed as functional, Mus musculus.
For experiment [11], the system named is P388. Briefly: Compound was tested in vivo for the antitumor activity against P388 in mice after intraperitoneal administration of 2.5 mg/kg dose; T/C= treated/control. It is filed as functional, Mus musculus.
The test system of experiment [12] is FM3A. Briefly: Ability to induce dNTP pool imbalance at 16.4 uM dose was tested; significant imbalance in the intracellular dNTP pool in FM3A cells. As to conditions: Mus musculus.
Experiment [13] has as its system P388. Briefly: Compound was tested in vivo for the antitumor activity against P388 in mice after intraperitoneal administration of 50 mg/kg dose; T/C= treated/control. Type of experiment: functional, Mus musculus.
The subject of experiment [14] is P388. Briefly: Compound was tested in vivo for the antitumor activity against P388 in mice after intraperitoneal administration of 25 mg/kg dose; T/C= treated/control. Type of experiment: functional, Mus musculus.
In experiment [15] the test system is P388. Briefly: Compound was tested in vivo for the antitumor activity against P388 leukemia cells in mice after intraperitoneal administration of 100 mg/kg dose; T/C= treated/control. Type of experiment: functional, Mus musculus.
Experiment [16] concerns FM3A. Briefly: Compound''s ability to induce dNTP pool imbalance at 6.1 uM dose was tested; significant imbalance in the intracellular dNTP pool in FM3A cells. It is filed as functional, cell-based. As to conditions: Mus musculus.
Experiment [17] deals with P388. Briefly: Compound was tested in vivo for the antitumor activity against P388 in mice after intraperitoneal administration of 6.3 mg/kg dose; T/C= treated/control. It is filed as functional, Mus musculus.
Experiment [18] deals with FM3A. Briefly: Ability to induce dNTP pool imbalance at 15.0 uM dose was tested; significant imbalance in the intracellular dNTP pool in FM3A cells. The conditions noted are these: Mus musculus.
The test system of experiment [19] is P388. Briefly: Compound was tested in vivo for the antitumor activity against P388 leukemia cells in mice after intraperitoneal administration of 12.5 mg/kg dose; T/C= treated/control.
The test system of experiment [20] is P388. Briefly: Compound was tested in vivo for the antitumor activity against P388 in mice after intraperitoneal administration of 3.1 mg/kg dose; T/C= treated/control. Type of experiment: functional, Mus musculus.
For experiment [21], the system named is FM3A. Briefly: Ability to induce dNTP pool imbalance at 7.9 uM dose was tested; significant imbalance in the intracellular dNTP pool in FM3A cells. As to conditions: Mus musculus.
Experiment [22] has as its system P388. Briefly: Compound was tested in vivo for the antitumor activity against P388 in mice after intraperitoneal administration of 12.5 mg/kg dose; T/C= treated/control. It is filed as functional, Mus musculus.
In experiment [23] the test system is P388. Briefly: Compound was tested in vivo for the antitumor activity against P388 leukemia cells in mice after intraperitoneal administration of 25 mg/kg dose; T/C= treated/control. It is filed as functional, Mus musculus.
Experiment [24] concerns FM3A. Briefly: Ability to induce dNTP pool imbalance at 7.3 uM dose was tested; significant imbalance in the intracellular dNTP pool in FM3A cells. The conditions noted are these: Mus musculus.
Experiment [25] deals with FM3A. Briefly: Ability to induce dNTP pool imbalance at 3.5 uM dose was tested; significant imbalance in the intracellular dNTP pool in FM3A cells. The conditions noted are these: Mus musculus.
Experiment [26] concerns P388. Briefly: Compound was tested in vivo for the antitumor activity against P388 leukemia cells in mice after intraperitoneal administration of 40 mg/kg dose; T/C= treated/control. It is filed as functional, Mus musculus.
For experiment [27], the system named is P388. Briefly: Compound was tested in vivo for the antitumor activity against P388 in mice after intraperitoneal administration of 10 mg/kg dose; T/C= treated/control. It is filed as functional, Mus musculus.
Experiment [28] concerns P388. Briefly: Compound was tested in vivo for the antitumor activity against P388 in mice after intraperitoneal administration of 20 mg/kg dose; T/C= treated/control. It is filed as functional, Mus musculus.
Experiment [29] deals with P388. The conditions noted are these: Mus musculus.

Consider `CC(C)c1ccc(CCCCCCCCCCCCc2ccc(C(C)C)cc(=O)c2O)c(O)c(=O)c1`, for which the pIC50 – broadly, the negative decadic logarithm of the IC50, by convention in mol/L – in the experiment on FM3A [1] was 5.89; in [5], 4.56. The T/C – broadly, the ratio of treated to control – with P388 [2] is listed as 107%; with P388 [3] it was 106%; in the experiment on P388 [4], 105%. Also, in the experiment with FM3A [6], the Imbalance result is “significant imbalance in the intracellular dNTP pool in FM3A cells”.

As to `CC(C)c1cccc(=O)c(O)c1` [HINOKITIOL], the negative-log IC50 (pIC50) in the experiment with FM3A [1] was 5.96; in [5], 5.46. The Imbalance result in the experiment with FM3A [6] is on record as “significant imbalance in the intracellular dNTP pool in FM3A cells”. The T/C entry with P388 [7] (Mus musculus) is “inactive”.

As to `COc1ccc(C(c2ccc(C(C)C)cc(=O)c2O)c2ccc(C(C)C)cc(=O)c2O)cc1`, the Imbalance result in the experiment with FM3A [8] is reported as “significant imbalance in the intracellular dNTP pool in FM3A cells”. Further, the T/C is 127% in the experiment on P388 [9], 173% in the experiment on P388 [10] and 134% in the experiment on P388 [11]. Besides, the pIC50 in the experiment with FM3A [1] is 6.40; in experiment [5], 5.96.

On to `Oc1cccc2cccnc12` [OXYQUINOLINE], for which the pIC50 was 5.68 in the experiment on FM3A [1] and > 5.68 in [5]. Besides, the T/C in the experiment on P388 [3] is 92%. Also, the Imbalance entry in the experiment on FM3A [6] is on record as “significant imbalance in the intracellular dNTP pool in FM3A cells”.

For `CC(C)c1ccc(SCCSc2ccc(C(C)C)cc(=O)c2O)c(O)c(=O)c1`, the Imbalance entry in the experiment on FM3A [12] was “significant imbalance in the intracellular dNTP pool in FM3A cells”. In addition, the figures for the pIC50 (in the experiment on FM3A [1]; in [5]) were 5.32 and 5.80, respectively. Also, the T/C in the experiment on P388 [2] is recorded as 171%; in the experiment on P388 [3], 151%; in the experiment with P388 [7], 80%.

Take `CC(C)c1ccc(CCCCCCCCc2ccc(C(C)C)cc(=O)c2O)c(O)c(=O)c1`: the pIC50 in the experiment with FM3A [1] is 6.05; in experiment [5], 5.37. In addition, the T/C in the experiment on P388 [2] stood at 110%; in the experiment with P388 [3], 107%; in the experiment on P388 [7], 110%. In addition, the Imbalance entry with FM3A [6] was “significant imbalance in the intracellular dNTP pool in FM3A cells”.

For `CC(C)C1=CC(=O)C(=O)/C(=C2/C=CC(C(C)C)=CC(O)=C2O)C=C1`, the T/C is reported as 171% in the experiment on P388 [13], 152% in the experiment with P388 [14] and 143% in the experiment with P388 [15]. Moreover, the figures for the pIC50 (in the experiment on FM3A [1]; in experiment [5]) were 5.43 and 5.02, respectively. Also, the Imbalance entry in the experiment on FM3A [6] is “significant imbalance in the intracellular dNTP pool in FM3A cells”.

For `CC(C)c1ccc(SCCCSc2ccc(C(C)C)cc(=O)c2O)c(O)c(=O)c1`, the results for the T/C in the experiment with P388 [2], in the experiment with P388 [3] and with P388 [7] were 131%, 93% and 169%, respectively. The compound also had a pIC50 in [5] of 5.80.

Turning to `CCOC(c1ccc(OC)cc1)c1ccc(C(C)C)cc(=O)c1O` (stereo not given), the Imbalance entry with FM3A [16] is “significant imbalance in the intracellular dNTP pool in FM3A cells”. In addition, the pIC50 with FM3A [1] was 5.96; in [5] it was 5.80. Besides, the T/C with P388 [2] and with P388 [7] was 140% throughout.

Turning to `CC(C)c1ccc(CCc2ccc(C(C)C)cc(=O)c2O)c(O)c(=O)c1`, the T/C in the experiment on P388 [17] stood at 121%; with P388 [14], 150%; in the experiment with P388 [15] it was 165%. Also, the results for the pIC50 (with FM3A [1]; in experiment [5]) were 5.92 and 5.10, respectively. In addition, the Imbalance entry with FM3A [18] is “significant imbalance in the intracellular dNTP pool in FM3A cells”.

Take `COc1ccc(C(c2ccc3cccnc3c2O)c2ccc3cccnc3c2O)cc1`: the T/C in the experiment with P388 [17] turned out to be 128%; in the experiment with P388 [19] it was 164%; in the experiment on P388 [20] it was 111%. Also, the results for the pIC50 (with FM3A [1]; in experiment [5]) were 8.00 and > 6.15, respectively. Besides, the Imbalance entry with FM3A [6] was “significant imbalance in the intracellular dNTP pool in FM3A cells”.

As for `CC(C)c1ccc(Cc2ccc(C(C)C)cc(=O)c2O)c(O)c(=O)c1`, the T/C in the experiment with P388 [17] amounted to 137%; in the experiment with P388 [22], 152%; in the experiment with P388 [23] it was 123%. Moreover, in the experiment with FM3A [21], the Imbalance entry is listed as “significant imbalance in the intracellular dNTP pool in FM3A cells”. Besides, the pIC50 in the experiment on FM3A [1] was 6.00; in experiment [5], > 6.05.

On to `CC(C)c1ccc(CCCCCCc2ccc(C(C)C)cc(=O)c2O)c(O)c(=O)c1`, for which the Imbalance result in the experiment on FM3A [24] is “significant imbalance in the intracellular dNTP pool in FM3A cells”. Further, the T/C amounted to 137% with P388 [13]; 110% in the experiment with P388 [14]; 80% with P388 [2]; 128% with P388 [3]; 70% in the experiment with P388 [7]. Moreover, the pIC50 in the experiment with FM3A [1] was 6.05; in [5], 5.82.

Regarding `CC(C)c1ccc(COCc2ccc(C(C)C)cc(=O)c2O)c(O)c(=O)c1`, the pIC50 was 7.10 in the experiment on FM3A [1] and 5.21 in experiment [5]. The Imbalance result in the experiment on FM3A [25] is listed as “significant imbalance in the intracellular dNTP pool in FM3A cells”. Besides, the values for the T/C with P388 [26], in the experiment with P388 [27] and with P388 [28] were 156%, 164% and 186%, respectively.

On to `COc1ccc(C(c2oc(CO)cc(=O)c2O)c2oc(CO)cc(=O)c2O)cc1`, for which the pIC50 (in the experiment with FM3A [1]; in [5]) was < 3.60 each time. Also, in the experiment on P388 [29], the T/C entry was “inactive”.

Turning to `COc1ccc(C(c2ccc(C(C)C)cc(OC)c2=O)c2ccc(C(C)C)cc(OC)c2=O)cc1`, the results for the pIC50 (with FM3A [1]; in experiment [5]) were 4.85 and 3.94, respectively. The T/C entry with P388 [29] is “inactive”.

These data come from ChEMBL document CHEMBL1126143, “Synthesis and antitumor activity of tropolone derivatives. 7. Bistropolones containing connecting methylene chains” (J Med Chem, 1992).
